These results are taken from ChEMBL document CHEMBL2176966, “Discovery of 6,7-dihydro-5H-pyrrolo[2,3-a]pyrimidines as orally available G protein-coupled receptor 119 agonists” (J Med Chem, 2012).

Data set [1] concerns Mus musculus. Description: Increase in PYY level in GPR119 knockout mouse at 30 mg/kg, po after 60 mins. The format is functional, organism-based. More on the design: dose 30 mg/kg. Summed up: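 Wild-type and GPR119 knockout mice, fasted overnight, were dosed by oral gavage (30 mg/kg, 10 mL/kg, 0.5% HPMC/0.1% Tween80 vehicle). Plasma was obtained from cardiac blood at 60 min in chilled K2-EDTA containing DPP-4 inhibitor and aprotinin, then stored at −80 °C. Hormone levels were compared with vehicle; n = 8–10.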

Data set [2] is described as follows: Equilibrium solubility of the compound in fasted simulated intestinal fluid. The format is physicochemical.
Data set [3] can be described thus: Oral bioavailability in mouse at 30 mg/kg. It counts as ADME, organism-based. The settings on record: in vivo.
Data set [4] has as its system Rattus norvegicus. The data set can be described thus: Dose normalized AUC (0 to 24 hrs) in rat at 30 mg/kg. It counts as ADME, organism-based. More on the design: dose 30 mg/kg. To be noted: in vivo.
For data set [5], the species on record is Rattus norvegicus. The data set can be described thus: Potentiation of 12 mM of glucose-induced insulin secretion in rat islet at 0.3 uM.
Data set [6] is described as follows: Volume of distribution at steady state in rat at 30 mg/kg. It counts as ADME, organism-based. More on the design: dose 30 mg/kg. The settings on record: in vivo, read-out: Vdss.
Data set [7] relates to Mus musculus. The data set can be described thus: Dose normalized AUC (0 to 24 hrs) in mouse at 30 mg/kg. The format is ADME, organism-based. Also noted: dose 30 mg/kg. The settings on record: in vivo.
In data set [8] the test system is Mus musculus. Description: Increase in GIP level in GPR119 transgenic wild type mouse at 30 mg/kg, po after 60 mins by ELISA relative to control. It counts as functional. Summed up:
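Overnight-fasted wild-type or GPR119 knockout mice were given vehicle (0.5% HPMC/0.1% Tween80) or 30 mg/kg orally at 10 mL/kg. Cardiac blood was drawn 60 min post-dose under isoflurane into chilled K2-EDTA with DPP-4 inhibitor and aprotinin (250 KIU/mL). Plasma was prepared at 4 °C and held at −80 °C. Total GIP was measured by ELISA; n = 10.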
(ELISA stands for enzyme-linked immunosorbent assay.)

A short description of data set [9]: Cmax in mouse at 30 mg/kg. More on the design: dose 30 mg/kg. To be noted: in vivo. It counts as ADME, organism-based.
Data set [10] has as its system Rattus norvegicus. The data set can be described thus: Increase of glucose infusion rate in Wistar rat at 10 mg/kg, po. It counts as functional, organism-based. Also noted: dose 10 mg/kg. The method, boiled down: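 Catheterized male Wistar rats (300–350 g, jugular and femoral lines, one week recovery) were fasted overnight and gavaged with vehicle (n = 19) or compound (n = 8). After ~90 min, an IV glucose bolus over 15–30 s was followed by variable-rate glucose infusion. The infusion was adjusted to clamp plasma glucose at 190–210 mg/dL, and the required infusion rate was recorded. Serum glucose was measured by analyzer.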

The target in data set [11] is T1, Glucose-dependent insulinotropic receptor (Homo sapiens, UniProt Q8TDV5).
T1 sequence (Q8TDV5 whole entry): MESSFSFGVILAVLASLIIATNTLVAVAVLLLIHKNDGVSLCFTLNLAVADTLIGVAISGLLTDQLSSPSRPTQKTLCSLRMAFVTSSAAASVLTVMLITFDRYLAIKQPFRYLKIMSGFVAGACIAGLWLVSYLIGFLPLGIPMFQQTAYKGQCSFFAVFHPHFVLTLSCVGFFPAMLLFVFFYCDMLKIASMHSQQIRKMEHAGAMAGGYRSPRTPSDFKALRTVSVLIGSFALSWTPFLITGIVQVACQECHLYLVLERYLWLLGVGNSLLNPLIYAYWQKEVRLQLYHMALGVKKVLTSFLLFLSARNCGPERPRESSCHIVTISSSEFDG
Description: Agonist activity at human GPR119 receptor expressed in CHO-K1 cells co-expressing 6CRE-luciferase gene after 5 hrs by luciferase reporter gene assay. It counts as functional, cell-based. To be noted: read-out: pEC50 (converted). (In general: Reporter assays use an easily measured gene product as a stand-in for the process of interest.)

For data set [12], the system named is Rattus norvegicus. The data set can be described thus: Increase of C-peptide level in Wistar rat at 10 mg/kg, po up to 5 mins. It counts as functional, organism-based. Also noted: dose 10 mg/kg. The method, boiled down:
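Male Wistar rats (300–350 g) with jugular and femoral vein catheters, one week post-surgery, fasted overnight. Randomized to vehicle (n = 19) or oral compound (n = 8). About 90 min after gavage, a hyperglycemic clamp was started: a glucose bolus into the femoral vein, then variable-rate infusion holding glucose at 190–210 mg/dL. Serum C-peptide was measured by RIA, first phase 0–5 min and second phase 10–90 min.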

In brackets after ≈: the same amount, converted by molar mass. Activity calls are given as the source filed them. The rule behind the calls is not given here.

In general, solubility (thermodynamic) refers to the concentration in solution at equilibrium with solid. As a reminder, the bioavailability is the share of a dose that reaches the circulation, judged against a reference dose that is usually intravenous. Broadly, the Cmax is the maximum level reached in the sampled fluid or tissue. For `CC(C)OC(=O)N1CCC(Oc2ncnc3c2CCN3c2ccc(S(C)(=O)=O)cc2F)CC1`, the outcome in the data set with Mus musculus [1] was inactive. Further, in [2], the thermodynamic solubility is 4 µg/mL (≈ 8.36 µM). Besides, the bioavailability in data set [3] stood at 40%. Also, the values for the AUC/dose in the data set on Rattus norvegicus [4] and in the data set on Mus musculus [7] were 2.04 µg·h/mL and 1.7 µg·h/mL, respectively. Moreover, the result in the data set listed under Rattus norvegicus [5], with Rattus norvegicus [10] and in the data set on Rattus norvegicus [12] was Active. The Vd in data set [6] is 1.5 L/kg. Further, the “fold change (FC)” value in the data set on Mus musculus [8] was 2. The molecule further displayed a Cmax in data set [9] of 8.4 µM. The EC50 in data set [11] is 50.1 nM.
